Assay results of several laboratories.
Each line is one published result; the experiments were not run side by side.
Observed: cell growth or viability

`C=CC(=O)c1cccnc1Nc1cc(C(F)(F)F)ccc1OC` has a GI50 of 6.19 µM (BXPC-3; SRB; 48 h).
With `C=CC(=O)NC1CCN(c2ncc3ncnc(Nc4ccc(Oc5ccc6c(c5)ncn6C)c(C)c4)c3n2)CC1` the EC50 was 0.108 µM (JHH-4).
`Cc1nc(Nc2ccc3c(c2)/C(=C/c2ccccc2)C(=O)N3Cc2ccccc2)c2ccccc2n1` has an IC50 of 15.1 µM (B16; MTT).
With `COc1cc2c3c(n(CCCNC(C)C)c(=O)c2cc1OC)-c1nc2c(cc1C3=O)OCO2` the IC50 was 0.031 µM (RD-ES; MTS; 72 h).
`C=CC(=O)c1cccnc1Nc1cc(C(F)(F)F)ccc1OCc1ccccc1` has a GI50 of 11.6 µM (BXPC-3; SRB; 48 h).
`Cc1nc(Nc2ccc3c(c2)CC(=O)N3)c2ccccc2n1` has an IC50 of 3.13 µM (B16; MTT).
With `Nc1ccc(/C=C/C(=O)N2CCc3c(oc4c(-c5ccc(F)cc5)cc(-c5ccc(C(=O)N6CCC(F)(F)CC6)nn5)cc34)C2)cn1` the IC50 was over 20 µM (BXPC-3; CCK-8; 72 h).
`COc1cc2c3c(n(CCCn4ccnc4)c(=O)c2cc1OC)-c1nc2c(cc1C3=O)OCO2` gave an IC50 of 0.18 µM (RD-ES; MTS; 72 h).
For `COc1cc2ncnc(N(C)c3ccc4c(c3)/C(=C/c3cccc(Cl)c3)C(=O)N4C)c2cc1OC`, the IC50 was 2.51 µM (B16; MTT).
The IC50 of `Nc1ccc(/C=C/C(=O)NCc2cc3cc(-c4ccc(C(=O)N5CCC(F)(F)CC5)cc4)cc(-c4ccc(F)cc4)c3o2)cn1` is reported as over 20 µM (BXPC-3; CCK-8; 72 h).
